Values after ≈ are worked out from the molar mass of the structure shown.
Tests used:
Candida albicans [1] = test: Antifungal activity against Candida albicans NCIM 3471 after 48 to 72 hrs by SDA agar dilution method; format: functional
Summary of the method: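 CLSI agar method. Compounds dissolved in DMSO. C. albicans subcultured on Sabouraud dextrose agar at 25 °C for 72 h, suspended in sterile water at 10^5 cells/mL, and inoculated onto test, drug-free and DMSO control plates. Plates incubated at 25 °C. MIC taken as the lowest concentration that prevents macroscopically visible colonies, read at 48 h and 72 h.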

Candida albicans [2] = test: Antibiofilm activity against Candida albicans NCIM 3471 after 24 hrs by MTT assay; format: functional, organism-based; settings: NCIM 3471, 24 h
Summary of the method: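 Biofilms formed from C. albicans at 10^5 cells/well in RPMI, exposed to 0–100 µM compound (fluconazole reference) for 24 h at 30 °C. Wells washed with phosphate buffer, then MTT (1 µg/µL) added for 3 h in the dark. Formazan dissolved in DMSO, absorbance read at 575 nm. IC50 for 50% biofilm inhibition taken from the inhibition curve.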

Bacillus subtilis = test: Antibacterial activity against Bacillus subtilis NCIM 2063 after 24 hrs by two-fold serial dilution method; format: functional; settings: NCIM 2063, 24 h
Summary of the method: (§1)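 Bacterial inocula taken from 24 h nutrient agar cultures at 37±1 °C, brought to […] with sterile saline, grown in nutrient broth. Compounds tested as two-fold serial dilutions at 400, 200, 100, 50, 25, 12.5, 6.25 and 3.13 µg/mL, with ciprofloxacin as reference. Incubation at 37±1 °C; MIC read after 24 h.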

Escherichia coli = test: Antibacterial activity against Escherichia coli NCIM 2256 after 24 hrs by two-fold serial dilution method; format: functional; settings: NCIM 2256, 24 h; summary of the method: as §1
Pseudomonas aeruginosa = test: Antibacterial activity against Pseudomonas aeruginosa NCIM 2036 after 24 hrs by two-fold serial dilution method; format: functional; settings: NCIM 2036, 24 h; summary of the method: as §1
Staphylococcus aureus = test: Antibacterial activity against Staphylococcus aureus NCIM 2901 after 24 hrs by two-fold serial dilution method; format: functional; settings: NCIM 2901, 24 h; summary of the method: as §1

In the case of `O=[N+]([O-])c1cccc(/N=C/c2cccc(/C=C/c3ccc4ccc(Cl)cc4n3)c2)c1`, the MIC (Candida albicans [1]) is reported as 106 µg/mL (≈ 256 µM), the IC50 (Candida albicans [2]) is reported as 83.6 µM and the MIC (Bacillus subtilis) is reported as 17.4 µg/mL (≈ 42 µM). The MIC (Escherichia coli) was 185 µg/mL (≈ 447 µM), the MIC (Pseudomonas aeruginosa) was 190 µg/mL (≈ 459 µM) and the MIC (Staphylococcus aureus) was 104 µg/mL (≈ 252 µM).
`COc1ccc(/N=C/c2cccc(/C=C/c3ccc4ccc(Cl)cc4n3)c2)cc1` showed an MIC (Candida albicans [1]) of 105 µg/mL (≈ 263 µM), an IC50 (Candida albicans [2]) of 97.5 µM and an MIC (Bacillus subtilis) of 17.6 µg/mL (≈ 44.1 µM). It also gave an MIC (Escherichia coli) of 120 µg/mL (≈ 301 µM), an MIC (Pseudomonas aeruginosa) of 167 µg/mL (≈ 419 µM) and an MIC (Staphylococcus aureus) of 94.8 µg/mL (≈ 238 µM).
In the case of `Clc1ccc(/N=C/c2cccc(/C=C/c3ccc4ccc(Cl)cc4n3)c2)cc1`, the MIC (Candida albicans [1]) is reported as 94.2 µg/mL (≈ 234 µM), the IC50 (Candida albicans [2]) is reported as 66.2 µM and the MIC (Bacillus subtilis) is reported as 31.6 µg/mL (≈ 78.4 µM). It also gave an MIC (Escherichia coli) of 45 µg/mL (≈ 112 µM), an MIC (Pseudomonas aeruginosa) of 228 µg/mL (≈ 567 µM) and an MIC (Staphylococcus aureus) of 170 µg/mL (≈ 422 µM).
Work on `Cc1ccc(/N=C/c2cccc(/C=C/c3ccc4ccc(Cl)cc4n3)c2)cc1` yielded an MIC (Candida albicans [1]) of 164 µg/mL (≈ 429 µM), an IC50 (Candida albicans [2]) of 96.2 µM and an MIC (Bacillus subtilis) of 17 µg/mL (≈ 44.3 µM). For the same compound, the MIC (Escherichia coli) was 205 µg/mL (≈ 535 µM), the MIC (Pseudomonas aeruginosa) was 177 µg/mL (≈ 462 µM) and the MIC (Staphylococcus aureus) was 98.5 µg/mL (≈ 257 µM).
With `FC(F)(F)c1cccc(/N=C/c2cccc(/C=C/c3ccc4ccc(Cl)cc4n3)c2)c1` the MIC (Candida albicans [1]) was 191 µg/mL (≈ 437 µM), the IC50 (Candida albicans [2]) was 87.2 µM and the MIC (Bacillus subtilis) was 33.4 µg/mL (≈ 76.5 µM). For the same compound, the MIC (Escherichia coli) was 102 µg/mL (≈ 233 µM), the MIC (Pseudomonas aeruginosa) was 142 µg/mL (≈ 325 µM) and the MIC (Staphylococcus aureus) was 71.3 µg/mL (≈ 163 µM).
For `Clc1ccc2ccc(/C=C/c3cccc(/C=N/c4ccccc4)c3)nc2c1`, the MIC (Candida albicans [1]) was 98.8 µg/mL (≈ 268 µM), the IC50 (Candida albicans [2]) was 199 µM and the MIC (Bacillus subtilis) was 32.4 µg/mL (≈ 87.7 µM). For the same compound, the MIC (Escherichia coli) was 110 µg/mL (≈ 298 µM), the MIC (Pseudomonas aeruginosa) was 102 µg/mL (≈ 277 µM) and the MIC (Staphylococcus aureus) was 91.6 µg/mL (≈ 248 µM).
Compound `Cc1ccccc1/N=C/c1cccc(/C=C/c2ccc3ccc(Cl)cc3n2)c1` has an MIC (Candida albicans [1]) of 104 µg/mL (≈ 273 µM), an IC50 (Candida albicans [2]) of 166 µM and an MIC (Bacillus subtilis) of 136 µg/mL (≈ 356 µM). For the same compound, the MIC (Escherichia coli) was 68.5 µg/mL (≈ 179 µM), the MIC (Pseudomonas aeruginosa) was 185 µg/mL (≈ 483 µM) and the MIC (Staphylococcus aureus) was 85.3 µg/mL (≈ 223 µM).
Work on `O=[N+]([O-])c1ccc(/N=C/c2cccc(/C=C/c3ccc4ccc(Cl)cc4n3)c2)cc1` yielded an MIC (Candida albicans [1]) of 121 µg/mL (≈ 293 µM), an IC50 (Candida albicans [2]) of 92.1 µM and an MIC (Bacillus subtilis) of 15.7 µg/mL (≈ 37.9 µM). For the same compound, the MIC (Escherichia coli) was 150 µg/mL (≈ 362 µM), the MIC (Pseudomonas aeruginosa) was 200 µg/mL (≈ 484 µM) and the MIC (Staphylococcus aureus) was 166 µg/mL (≈ 400 µM).
`FC(F)(F)c1ccccc1/N=C/c1cccc(/C=C/c2ccc3ccc(Cl)cc3n2)c1` showed an MIC (Candida albicans [1]) of 282 µg/mL (≈ 646 µM), an IC50 (Candida albicans [2]) of 94.3 µM and an MIC (Bacillus subtilis) of 36.2 µg/mL (≈ 82.9 µM). The MIC (Escherichia coli) was 67.5 µg/mL (≈ 155 µM), the MIC (Pseudomonas aeruginosa) was 250 µg/mL (≈ 572 µM) and the MIC (Staphylococcus aureus) was 55.3 µg/mL (≈ 127 µM).
For `FC(F)(F)c1ccc(/N=C/c2cccc(/C=C/c3ccc4ccc(Cl)cc4n3)c2)cc1`, the MIC (Candida albicans [1]) was 174 µg/mL (≈ 399 µM), the IC50 (Candida albicans [2]) was 51.2 µM and the MIC (Bacillus subtilis) was 37.7 µg/mL (≈ 86.2 µM). It also gave an MIC (Escherichia coli) of 84.5 µg/mL (≈ 193 µM), an MIC (Pseudomonas aeruginosa) of 91.5 µg/mL (≈ 209 µM) and an MIC (Staphylococcus aureus) of 89.7 µg/mL (≈ 205 µM).
`O=C(O)c1cn(C2CC2)c2cc(N3CCNCC3)c(F)cc2c1=O` [CIPROFLOXACIN] gave an MIC (Pseudomonas aeruginosa) of 50 µg/mL (≈ 151 µM).
`OC(Cn1cncn1)(Cn1cncn1)c1ccc(F)cc1F` [FLUCONAZOLE] gave an MIC (Candida albicans [1]) of 50 µg/mL (≈ 163 µM).
